Measurements published in ChEMBL document CHEMBL4373687, “Introducing nitrogen atoms to amidoalkylindoles: potent and selective cannabinoid type 2 receptor agonists with improved aqueous solubility” (Medchemcomm, 2019).
pEC50, pIC50: −log10 of the molar value.

Key:
[1] = biological target: T1, Cannabinoid receptor 1 (Homo sapiens, UniProt P21554); experiment: Agonist activity at human CB1-receptor expressed in CHO-K1 cells coexpressing G-alpha16 by Fluo-4-AM dye based calcium mobilization assay; format: cell-based; conditions: for EC50: cho-k1; for pEC50: read-out: EC50
T1 sequence (P21554 whole entry): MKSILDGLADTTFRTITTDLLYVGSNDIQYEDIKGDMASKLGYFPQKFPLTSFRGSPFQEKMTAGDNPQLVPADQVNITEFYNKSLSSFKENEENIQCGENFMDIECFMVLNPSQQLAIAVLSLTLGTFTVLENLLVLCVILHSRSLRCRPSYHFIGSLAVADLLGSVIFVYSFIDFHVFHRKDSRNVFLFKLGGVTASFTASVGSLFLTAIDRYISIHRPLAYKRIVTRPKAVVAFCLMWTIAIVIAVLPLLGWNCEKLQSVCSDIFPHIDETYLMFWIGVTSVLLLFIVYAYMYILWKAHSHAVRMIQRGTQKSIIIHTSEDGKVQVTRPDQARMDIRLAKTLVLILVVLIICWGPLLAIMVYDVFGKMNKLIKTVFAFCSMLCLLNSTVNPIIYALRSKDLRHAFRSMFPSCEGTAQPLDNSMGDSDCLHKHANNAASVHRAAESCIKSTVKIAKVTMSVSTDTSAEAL

[2] = biological target: T2, Cannabinoid receptor 2 (Homo sapiens, UniProt P34972); experiment: Agonist activity at human CB2-receptor expressed in CHO-K1 cells coexpressing G-alpha16 by Fluo-4-AM dye based calcium mobilization assay; format: functional, cell-based; conditions: for pEC50: read-out: EC50; for EC50: cho-k1
T2 sequence (P34972 whole entry): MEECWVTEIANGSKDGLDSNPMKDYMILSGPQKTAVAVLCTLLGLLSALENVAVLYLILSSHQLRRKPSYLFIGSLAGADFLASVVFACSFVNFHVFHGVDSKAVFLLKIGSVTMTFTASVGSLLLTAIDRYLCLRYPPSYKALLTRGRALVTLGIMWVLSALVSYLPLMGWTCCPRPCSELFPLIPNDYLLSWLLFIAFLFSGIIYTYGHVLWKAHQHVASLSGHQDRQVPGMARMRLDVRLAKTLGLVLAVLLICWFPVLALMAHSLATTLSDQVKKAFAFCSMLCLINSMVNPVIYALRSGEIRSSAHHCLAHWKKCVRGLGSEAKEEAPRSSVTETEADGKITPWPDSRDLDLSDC

[3] = biological target: T2, Cannabinoid receptor 2; experiment: Agonist activity at human CB2-receptor expressed in CHO-K1 cells coexpressing G-alpha16 assessed as maximum efficacy by Fluo-4-AM dye based calcium mobilization assay relative to CP55940; format: functional, cell-based
Outline: (§1)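 CHO-K1 cells stably co-expressing Gα16 and human CB1 or CB2, seeded 24 h. Loaded with 2 μM fluo-4 AM in HBSS (with sulfinpyrazone, pH 7.4) at 37 °C for 45 min. Compound added and calcium fluorescence recorded (ex 485/em 525 nm). CP55940 positive control, DMSO negative control. Compounds with >50% activation at 10 μM got eight-point curves in triplicate, sigmoidal fit for EC50.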

[4] = biological target: T1, Cannabinoid receptor 1; experiment: Antagonist activity at human CB1-receptor expressed in CHO-K1 cells coexpressing G-alpha16 pre-incubated for 10 mins and later treated with 100 nM CB-receptor agonist, CP55940 by Fluo-4-AM dye based calcium mobilization assay; format: cell-based
Outline: (§2)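 CHO-K1 cells stably co-expressing Gα16 and human CB1 or CB2, loaded with 2 μM fluo-4 AM in HBSS pH 7.4 at 37 °C for 45 min. Pre-incubated with compound for 10 min at room temperature, then CP55940 added at 100 nM. Peak calcium read over 60 s (ex 485/em 525 nm). Rimonabant positive control. Actives got eight-point curves in triplicate, sigmoidal fit for IC50.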

[5] = biological target: T2, Cannabinoid receptor 2; experiment: Antagonist activity at human CB2-receptor expressed in CHO-K1 cells coexpressing G-alpha16 pre-incubated for 10 mins and later treated with 100 nM CB-receptor agonist, CP55940 by Fluo-4-AM dye based calcium mobilization assay; format: functional, cell-based; conditions: for IC50: cho-k1; for pIC50: read-out: IC50; outline: as §2
[6] = biological target: T1, Cannabinoid receptor 1; experiment: Agonist activity at human CB1-receptor expressed in CHO-K1 cells coexpressing G-alpha16 at 10 uM by Fluo-4-AM dye based calcium mobilization assay; format: cell-based; conditions: cho-k1, 10 µM; outline: as §1
[7] = biological target: T2, Cannabinoid receptor 2; experiment: Agonist activity at human CB2-receptor expressed in CHO-K1 cells coexpressing G-alpha16 at 10 uM by Fluo-4-AM dye based calcium mobilization assay; format: functional, cell-based; outline: as §1
[8] = biological target: T2, Cannabinoid receptor 2; experiment: Antagonist activity at human CB2-receptor expressed in CHO-K1 cells coexpressing G-alpha16 at 10 uM pre-incubated for 10 mins and later treated with 100 nM CB-receptor agonist, CP55940 by Fluo-4-AM dye based calcium mobilization assay; format: functional, cell-based; outline: as §2
[9] = biological target: T1, Cannabinoid receptor 1; experiment: Antagonist activity at human CB1-receptor expressed in CHO-K1 cells coexpressing G-alpha16 at 10 uM pre-incubated for 10 mins and later treated with 100 nM CB-receptor agonist, CP55940 by Fluo-4-AM dye based calcium mobilization assay; format: cell-based; outline: as §2
[10] = biological target: T1, Cannabinoid receptor 1; experiment: Agonist activity at human CB1-receptor expressed in CHO-K1 cells coexpressing G-alpha16 assessed as maximum efficacy by Fluo-4-AM dye based calcium mobilization assay relative to CP55940; format: cell-based; outline: as §1
[11] = Kinetic aqueous solubility of compound in phosphate-buffer containing 1% DMSO ultrasonicated for 10 mins at pH 7.4 measured using 80-95% methanol in water as gradient for 19 mins by HPLC analysis; format: physicochemical; conditions: pH 7.4, 10 min
Outline: (§3)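 Kinetic solubility: 10 mM DMSO stock diluted into 10 mM phosphate buffer pH 7.4 or 1.4 (final 1% DMSO), sonicated 10 min at room temperature, filtered 0.22 μm. Quantified by C18 HPLC against a standard curve. Gradient 80–95% methanol/water with trifluoroacetic acid over 19 min at 1.2 mL/min. n = 3.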

[12] = Kinetic aqueous solubility of compound in phosphate-buffer containing 1% DMSO ultrasonicated for 10 mins at pH 1.4 measured using 80-95% methanol in water as gradient for 19 mins by HPLC analysis; format: physicochemical; conditions: pH 1.4, 10 min; outline: as §3

Row | SMILES | EC50 [1] | pEC50 [2] | Emax [3] [%] | IC50 [4] | IC50 [5] | Activity [6] [%] | Activity [7] [%] | inhibition [8] [%] | inhibition at 10 µM [9] [%] | pEC50 [1] | Emax [10] [%] | EC50 [2] | pIC50 [5] | Kinetic_solubility [11] [uM/L] | log(Kinetic_solubility) [11] | Kinetic_solubility [12] [uM/L] | log(Kinetic_solubility) [12]
1 | CCCCCn1c(C(=O)NC23CC4CC(CC(C4)C2)C3)cc2cccnc21 | Not Active | 6.04 | 46.2 | Not Active | Not Active | < 50 | > 50 | < 50 | < 50 | – | – | – | – | – | – | – | –
2 | CCCCCn1cc(C(=O)NC23CC4CC(CC(C4)C2)C3)c2cnccc21 | – | – | – | Not Active | – | > 50 | < 50 | > 50 | < 50 | 5.68 | 41 | Not Active | 6.59 | – | – | – | –
3 | O=C(NC12CC3CC(CC(C3)C1)C2)c1cc2cnccc2[nH]1 | Not Active | 5.70 | 121 | Not Active | Not Active | < 50 | > 50 | < 50 | < 50 | – | – | – | – | – | – | – | –
4 | O=C(NC12CC3CC(CC(C3)C1)C2)c1c[nH]c2cccnc12 | Not Active | – | – | Not Active | Not Active | < 50 | < 50 | < 50 | < 50 | – | – | Not Active | – | – | – | – | –
5 | CCCCCn1c(C(=O)NC23CC4CC(CC(C4)C2)C3)nc2ccccc21 | Not Active | 6.49 | 62.2 | Not Active | Not Active | < 50 | > 50 | < 50 | < 50 | – | – | – | – | – | – | – | –
6 | CCCCCn1cc(C(=O)NC23CC4CC(CC(C4)C2)C3)c2cccnc21 | – | 7.49 | 79.4 | Not Active | Not Active | > 50 | > 50 | < 50 | < 50 | 6.13 | 39.1 | – | – | – | – | – | –
7 | CCCCCn1c(C(=O)NC23CC4CC(CC(C4)C2)C3)cc2cnccc21 | Not Active | – | – | Not Active | Not Active | < 50 | < 50 | < 50 | < 50 | – | – | Not Active | – | – | – | – | –
8 | O=C(NC12CC3CC(CC(C3)C1)C2)c1cc2ncccc2n1CCN1CCOCC1 | Not Active | – | – | Not Active | Not Active | < 50 | < 50 | < 50 | < 50 | – | – | Not Active | – | – | – | – | –
9 | O=C(NC12CC3CC(CC(C3)C1)C2)c1c[nH]c2ccncc12 | Not Active | – | – | Not Active | Not Active | < 50 | < 50 | < 50 | < 50 | – | – | Not Active | – | – | – | – | –
10 | O=C(NC12CC3CC(CC(C3)C1)C2)c1nc2ccccc2n1CCN1CCOCC1 | Not Active | – | – | Not Active | – | < 50 | < 50 | > 50 | < 50 | – | – | Not Active | 7.44 | – | – | – | –
11 | O=C(NC12CC3CC(CC(C3)C1)C2)c1nc2ccccc2[nH]1 | Not Active | 6.28 | 85.3 | Not Active | Not Active | < 50 | > 50 | < 50 | < 50 | – | – | – | – | – | – | – | –
12 | O=C(NC12CC3CC(CC(C3)C1)C2)c1cc2cnccc2n1CCN1CCOCC1 | Not Active | – | – | Not Active | Not Active | < 50 | < 50 | < 50 | < 50 | – | – | Not Active | – | – | – | – | –
13 | O=C(NC12CC3CC(CC(C3)C1)C2)c1cc2ccccc2n1CCCCO | – | – | – | – | – | – | – | – | – | – | – | – | – | 23.71 | -4.63 | 16.77 | -4.78
14 | O=C(NC12CC3CC(CC(C3)C1)C2)c1c[nH]c2ncccc12 | Not Active | – | – | Not Active | – | < 50 | < 50 | > 50 | < 50 | – | – | Not Active | 5.19 | – | – | – | –
15 | O=C(NC12CC3CC(CC(C3)C1)C2)c1cn(CCN2CCOCC2)c2ccncc12 | Not Active | – | – | Not Active | Not Active | < 50 | < 50 | < 50 | < 50 | – | – | Not Active | – | – | – | – | –
16 | O=C(NC12CC3CC(CC(C3)C1)C2)c1cc2cccnc2[nH]1 | Not Active | 6.54 | 40.7 | Not Active | Not Active | < 50 | > 50 | < 50 | < 50 | – | – | – | – | – | – | – | –
17 | O=C(NC12CC3CC(CC(C3)C1)C2)c1nn(CCN2CCOCC2)c2ccccc12 | – | 7.24 | 85.3 | Not Active | Not Active | > 50 | > 50 | < 50 | < 50 | 6.52 | 109 | – | – | – | – | – | –
18 | CCCCCn1nc(C(=O)NC23CC4CC(CC(C4)C2)C3)c2ccccc21 | – | 7.04 | 58.5 | Not Active | Not Active | > 50 | > 50 | < 50 | < 50 | 7.42 | 99.6 | – | – | – | – | – | –
19 | O=C(NC12CC3CC(CC(C3)C1)C2)c1cc2ncccc2[nH]1 | Not Active | 6.23 | 38 | Not Active | Not Active | < 50 | > 50 | < 50 | < 50 | – | – | – | – | – | – | – | –
20 | CCCCCn1cc(C(=O)NC23CC4CC(CC(C4)C2)C3)c2ncccc21 | – | – | – | Not Active | – | > 50 | < 50 | > 50 | < 50 | 6.74 | 48.2 | Not Active | 7.92 | – | – | – | –
21 | O=C(NC12CC3CC(CC(C3)C1)C2)c1cn(CCN2CCOCC2)c2cccnc12 | Not Active | – | – | Not Active | Not Active | < 50 | < 50 | < 50 | < 50 | – | – | Not Active | – | – | – | – | –
22 | CCCCCn1c(C(=O)NC23CC4CC(CC(C4)C2)C3)cc2ncccc21 | Not Active | 6.66 | 50 | Not Active | Not Active | < 50 | > 50 | < 50 | < 50 | – | – | – | – | – | – | – | –
23 | O=C(NC12CC3CC(CC(C3)C1)C2)c1cc2cccnc2n1CCN1CCOCC1 | – | – | – | Not Active | – | > 50 | < 50 | > 50 | < 50 | 6.19 | 88.4 | Not Active | 7.11 | – | – | – | –
